Experimental data gathered from unrelated publications.
Compare with care: the assays were run in different laboratories.
Target: Protein kinase C iota type (PRKCI, Homo sapiens, UniProt P41743)
Sequence (P41743 1-596, as in one of the studies): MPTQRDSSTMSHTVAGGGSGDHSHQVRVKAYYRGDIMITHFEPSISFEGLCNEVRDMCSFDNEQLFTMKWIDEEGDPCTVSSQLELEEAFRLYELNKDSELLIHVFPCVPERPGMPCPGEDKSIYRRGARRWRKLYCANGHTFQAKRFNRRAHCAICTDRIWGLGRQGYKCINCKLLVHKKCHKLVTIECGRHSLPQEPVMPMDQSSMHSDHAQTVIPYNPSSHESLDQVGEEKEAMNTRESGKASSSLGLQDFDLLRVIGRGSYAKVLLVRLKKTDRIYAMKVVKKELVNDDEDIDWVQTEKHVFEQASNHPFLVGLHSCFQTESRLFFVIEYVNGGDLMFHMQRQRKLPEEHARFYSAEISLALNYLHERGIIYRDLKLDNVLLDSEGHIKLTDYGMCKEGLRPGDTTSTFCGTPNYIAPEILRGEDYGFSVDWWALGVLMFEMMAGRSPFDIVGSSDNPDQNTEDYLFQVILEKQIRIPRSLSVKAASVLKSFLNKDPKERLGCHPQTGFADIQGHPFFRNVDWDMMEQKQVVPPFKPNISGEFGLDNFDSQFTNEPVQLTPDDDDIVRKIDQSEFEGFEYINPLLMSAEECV

Structure (SMILES)	observed	technique	concentration	remaining binding
CN(C)c1ncc(F)c(-c2cnn3ncccc23)n1	binding		1 µM	100%
NS(=O)(=O)c1cc(NC(=O)C2(c3ccccc3Cl)CC2)ccc1Oc1cccc(Cl)c1	cell-free assay	competition with immobilised ligand	1 µM	98%
O=C(c1ccc(Nc2ncc(Cl)c(-c3cc4ccccc4s3)n2)cc1)N1CCC(N2CCCC2)CC1	binding	competition with immobilised ligand	1 µM	72%
COc1cnc(Nc2cccc(S(N)(=O)=O)c2)nc1N1CCN(c2ccccc2)CC1	binding	competition with immobilised ligand	1 µM	95%
C[C@H]1CCN(c2nccc(-c3cnn4ncccc34)n2)C1	binding		1 µM	59%
c1cncc(-c2cccc(Nc3nccc(NC4CCCCC4)n3)c2)c1	binding	competition with immobilised ligand	10 µM	78%
CN(C)c1nccc(-c2cnc3ncccn23)n1	binding		1 µM	72%
C=CC(=O)N1CCC(C(=O)NCC(=O)N2CCN(c3nc(-c4cnc(N)nc4C(F)F)nc(N4CCOCC4)n3)CC2)CC1	binding	competition with immobilised ligand	1 µM	95%
O=C1NC(c2ccccn2)Sc2ccccc21 (centres unmarked)	cell-free assay	competition with immobilised ligand	1 µM	72%
c1cnn2ncc(-c3ccnc(N4CCC45COC5)n3)c2c1	binding		1 µM	58%
CC(=O)N1CCC(c2ccc(C(=O)NC(=N)N)cc2C(F)(F)F)CC1	cell-free assay	competition with immobilised ligand	1 µM	100%
O=C(c1ccc(Nc2nccc(-c3cc4ccccc4s3)n2)cc1)N1CCC(N2CCCC2)CC1	binding	competition with immobilised ligand	1 µM	54%
CN(C)c1nccc(-c2cnn3ncccc23)n1	binding		1 µM	81%
CN(C)c1ncnc(-c2ccc3nc(Nc4cc(CN5CCN(C(=O)CC(F)(F)F)CC5)ccn4)[nH]c3c2)c1Cl	cell-free assay	competition with immobilised ligand	1 µM	79%
Cc1cnc(Nc2ccc(C(=O)N3CCC(N4CCCC4)CC3)cc2)nc1-c1cc2ccccc2s1	binding	competition with immobilised ligand	1 µM	83%
COc1ccc2c(c1)O[C@@H](c1ccc(OC)c(OC)c1)C[C@H]2NC(=O)C1(c2ccc3c(c2)OC(F)(F)O3)CC1	cell-free assay	competition with immobilised ligand	1 µM	92%
O=C(NCC1CCOCC1)c1n[nH]cc1NC(=O)c1c(F)cccc1F	binding	competition with immobilised ligand	1 µM	73%
CN([C@@H]1CCc2c(CC(=O)O)c3cc(S(C)(=O)=O)ccc3n2C1)S(=O)(=O)c1ccc(F)cc1	cell-free assay	competition with immobilised ligand	1 µM	100%
CN(CCCC(F)(F)F)c1nccc(-c2cnn3ncccc23)n1	binding		1 µM	100%
Nc1ncc2c(n1)-c1c([nH]c3ccc(C#CC4CC4)cc13)CCCC2	binding	competition with immobilised ligand	1 µM	89%
